Laboratory results as given in ChEMBL document CHEMBL4610016, “Synthesis, biological evaluation and anti-proliferative mechanism of fluorine-containing proguanil derivatives” (Bioorg Med Chem, 2020).
Activity calls are given as the source filed them. The rule behind the calls is not given here.

How the values were obtained:
A2780 [1] = assay: Antiproliferative activity against human A2780 cells assessed as reduction in cell viability incubated for 72 hrs by MTT assay; format: functional, cell-based; conditions: A2780, 72 h
In short: (§1)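 Cells were seeded at 6.0×10³ per well and left 12 h, then treated in triplicate for 72 h. Ranges were 0–8 μM for UMUC3, T24, A2780 and HCT116, and 0–4 μM for A549. MTT (2 mg/mL) replaced the medium for 6 h at 37 °C, followed by DMSO solubilization and OD 490 nm. IC50 was taken as the mean of triplicate measurements. Cells were kept at 37 °C, 5% CO₂.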

T-24 [2] = assay: Antiproliferative activity against human T24 cells assessed as reduction in cell viability incubated for 72 hrs by MTT assay; format: functional, cell-based; conditions: T-24, 72 h
HCT-116 [3] = assay: Antiproliferative activity against human HCT116 cells assessed as reduction in cell viability incubated for 72 hrs by MTT assay; format: functional, cell-based; conditions: HCT-116, 72 h
A549 [4] = assay: Antiproliferative activity against human A549 cells assessed as reduction in cell viability incubated for 72 hrs by MTT assay; format: functional, cell-based; conditions: A549, 72 h; in short: as §1
UMUC3 [5] = assay: Antiproliferative activity against human UM-UC-3 cells assessed as reduction in cell viability incubated for 72 hrs by MTT assay; format: functional, cell-based; conditions: UMUC3, 72 h; in short: as §1
UMUC3 [6] = assay: Inhibition of cell migration in human UM-UC-3 cells at 3 uM incubated for 24 and 48 hrs by cellular scratch assay based microscopic analysis; format: functional
In short: (§2)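 Scratch wound assay. Cells were grown to confluence and scratched with a 10 μL tip, then washed twice with PBS. Compound was added in serum-free medium: 3 μM for UMUC3 and T24, 2 μM for A549. Gaps were photographed at 0, 24 and 48 h, and wound closure distance was measured. Three independent repeats were run.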

A2780 [7] = assay: Inhibition of colony formation in human A2780 cells at 2 uM incubated for 6 to 8 days by crystal violet staining based assay; format: functional, cell-based
In short: (§3)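 Colony formation: 8.0×10³ cells per well were seeded, and treatment began after 24 h, in triplicate, for 6–8 days. Ranges were 0–8 μM for UMUC3, T24 and HCT116, 0–4 μM for A2780, and 0–2 μM for A549. Cells were fixed in 10% formaldehyde and stained with 0.1% crystal violet. Colonies were counted, and absorbance was read at 490 nm. Data are the mean of 3 independent experiments.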

UMUC3 [8] = assay: Inhibition of colony formation in human UM-UC-3 cells at 2 uM incubated for 6 to 8 days by crystal violet staining based assay; format: functional, cell-based; in short: as §3
HCT-116 [9] = assay: Inhibition of colony formation in human HCT116 cells at 2 uM incubated for 6 to 8 days by crystal violet staining based assay; format: functional, cell-based; in short: as §3
A549 [10] = assay: Inhibition of colony formation in human A549 cells at 2 uM incubated for 6 to 8 days by crystal violet staining based assay relative to control; format: functional; in short: as §3
T-24 [11] = assay: Inhibition of colony formation in human T24 cells at 2 uM incubated for 6 to 8 days by crystal violet staining based assay; format: functional, cell-based; in short: as §3
T-24 [12] = assay: Inhibition of cell migration in human T24 cells at 3 uM incubated for 24 and 48 hrs by cellular scratch assay based microscopic analysis; format: functional; in short: as §2
A549 [13] = assay: Inhibition of cell migration in human A549 cells at 2 uM incubated for 24 and 48 hrs by cellular scratch assay based microscopic analysis; format: functional; in short: as §2
HUVEC = assay: Cytotoxicity against human HUVEC cells assessed as reduction in cell viability incubated for 72 hrs by MTT assay; format: cell-based
In short: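 HUVEC were treated at 0–8 μM for 72 h, and viability was read from concentration-response curves. Values are the average of 3 independent experiments.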

[14] = biological target: T1, AMP-activated protein kinase, AMPK (Homo sapiens) (UniProt P54646+O43741+P54619+Q9UGJ0+Q9Y478+Q13131+Q9UGI9); assay: Activation of AMPK in human T24 cells assessed as decrease in 4EBP1 phosphorylation at 2 uM measured upto 12 hrs by Western blot analysis; format: cell-based; conditions: T-24
In short: (§4)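 Western blot of bladder cancer cells treated at 2 μM over a 0–12 h time course; separately, a 0–2 μM series was run for 12 h. Lysates were resolved by 8% or 10% SDS-PAGE, transferred to PVDF, and blocked in 5% milk/TBST for 1 h. Primary antibodies were applied overnight at 4 °C and secondaries for 1 h. Phospho- and total AMPK, mTOR, p70S6K and 4EBP1 were probed. Band density was normalized to β-actin, and the mean of 3 independent experiments is reported.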

[15] = biological target: T1, AMP-activated protein kinase, AMPK (Homo sapiens); assay: Activation of AMPK in human T24 cells assessed as increase in AMPK phosphorylation at 2 uM measured upto 12 hrs by Western blot analysis; format: cell-based; conditions: T-24; in short: as §4
[16] = biological target: T1, AMP-activated protein kinase, AMPK (Homo sapiens); assay: Activation of AMPK in human UM-UC-3 cells assessed as decrease in 4EBP1 phosphorylation at 2 uM measured upto 12 hrs by Western blot analysis; format: cell-based; in short: as §4
[17] = biological target: T1, AMP-activated protein kinase, AMPK (Homo sapiens); assay: Activation of AMPK in human T24 cells assessed as decrease in mTOR phosphorylation at 2 uM measured upto 12 hrs by Western blot analysis; format: cell-based; conditions: T-24; in short: as §4
[18] = biological target: T1, AMP-activated protein kinase, AMPK (Homo sapiens); assay: Activation of AMPK in human UM-UC-3 cells assessed as decrease in mTOR phosphorylation at 2 uM measured upto 12 hrs by Western blot analysis; format: cell-based; in short: as §4
[19] = biological target: T1, AMP-activated protein kinase, AMPK (Homo sapiens); assay: Activation of AMPK in human T24 cells assessed as decrease in p70S6K phosphorylation at 2 uM measured upto 12 hrs by Western blot analysis; format: cell-based; conditions: T-24; in short: as §4
[20] = biological target: T1, AMP-activated protein kinase, AMPK (Homo sapiens); assay: Activation of AMPK in human UM-UC-3 cells assessed as decrease in p70S6K phosphorylation at 2 uM measured upto 12 hrs by Western blot analysis; format: cell-based; in short: as §4
[21] = biological target: T1, AMP-activated protein kinase, AMPK (Homo sapiens); assay: Activation of AMPK in human UM-UC-3 cells assessed as increase in AMPK phosphorylation at 2 uM measured upto 12 hrs by Western blot analysis; format: cell-based; in short: as §4

SMILES | IC50 (A2780 [1]) | IC50 (T-24 [2]) | IC50 (HCT-116 [3]) | IC50 (A549 [4]) | IC50 (UMUC3 [5]) | also measured
N=C(NC(=N)NC1CCCC1)Nc1ccc(F)c(F)c1 | 9.3 µM | 24.9 µM | 16.8 µM | 3.5 µM | 7.2 µM | –
CC(C)NC(=N)NC(=N)Nc1ccc(F)cc1 | 28 µM | > 50 µM | > 50 µM | 7.5 µM | > 50 µM | –
N=C(NC(=N)NC1CCCC1)Nc1ccc(F)cc1F | 14.7 µM | 37.8 µM | 29.5 µM | 4 µM | 18.4 µM | –
CC(C)CNC(=N)NC(=N)Nc1ccc(F)c(F)c1 | 6.7 µM | 42.9 µM | 29.7 µM | 2.4 µM | 7.1 µM | –
CCN(CC)C(=N)NC(=N)Nc1ccc(C(F)(F)F)cc1 | 3.8 µM | 6.2 µM | 4.3 µM | 3.7 µM | 4.9 µM | –
CC(C)NC(=N)NC(=N)Nc1ccc(F)c(F)c1 | 26 µM | 45 µM | > 50 µM | 5.2 µM | 25 µM | –
N=C(NC(=N)NC1CCCC1)Nc1ccc(C(F)(F)F)cc1 | 2.5 µM | 3.7 µM | 3.8 µM | 1.8 µM | 3.3 µM | inhibition (UMUC3 [6]): Active; inhibition (A2780 [7]): Active; inhibition (UMUC3 [8]): Active; inhibition (HCT-116 [9]): Active; inhibition at 2 µM (A549 [10]): 100%; inhibition (T-24 [11]): Active; inhibition (T-24 [12]): Active; inhibition (A549 [13]): Active; IC50 (HUVEC): 7.3 µM
CC(C)CNC(=N)NC(=N)Nc1ccc(C(F)(F)F)cc1 | 2.1 µM | 3.1 µM | 3.5 µM | 1.3 µM | 2 µM | Activity [14]: Active; inhibition (UMUC3 [6]): Active; Activity [15]: Active; inhibition (A2780 [7]): Active; Activity [16]: Active; inhibition (UMUC3 [8]): Active; inhibition (HCT-116 [9]): Active; inhibition at 2 µM (A549 [10]): 100%; Activity [17]: Active; inhibition (T-24 [11]): Active; inhibition (T-24 [12]): Active; Activity [18]: Active; Activity [19]: Active; Activity [20]: Active; Activity [21]: Active; inhibition (A549 [13]): Active; IC50 (HUVEC): 8.5 µM
CCCCCCCNC(=N)NC(=N)Nc1ccc(F)c(F)c1 | 1.5 µM | 4.3 µM | 1.8 µM | 1.5 µM | 2.1 µM | inhibition (UMUC3 [6]): Active; inhibition (A2780 [7]): Active; inhibition (UMUC3 [8]): Active; inhibition (HCT-116 [9]): Active; inhibition at 2 µM (A549 [10]): 100%; inhibition (T-24 [11]): Active; inhibition (T-24 [12]): Active; inhibition (A549 [13]): Active; IC50 (HUVEC): 6.4 µM
CCN(C)C(=N)NC(=N)Nc1ccc(C(F)(F)F)cc1 | 5.1 µM | 5.7 µM | 4 µM | 4.1 µM | 6.9 µM | –
CC(C)CNC(=N)NC(=N)Nc1ccc(F)cc1F | 19.8 µM | 40.8 µM | 21.1 µM | 3.6 µM | 17.3 µM | –
CCN(CC)C(=N)NC(=N)Nc1ccc(F)c(F)c1 | 20.4 µM | 44.8 µM | 39.4 µM | 7.8 µM | 22.1 µM | –
CC(C)NC(=N)NC(=N)Nc1ccc(Cl)cc1 [PROGUANIL] | 13 µM | 18.4 µM | 8.4 µM | 3.8 µM | 16.3 µM | Activity [14]: Active; inhibition (UMUC3 [6]): inactive; Activity [15]: inactive; inhibition (A2780 [7]): Active; Activity [16]: Active; inhibition (UMUC3 [8]): Active; inhibition (HCT-116 [9]): Active; Activity [17]: Active; inhibition (T-24 [11]): Active; inhibition (T-24 [12]): inactive; Activity [18]: Active; Activity [19]: Active; Activity [20]: Active; Activity [21]: inactive; inhibition (A549 [13]): inactive
CC(C)NC(=N)NC(=N)Nc1ccc(C(F)(F)F)cc1 | 3.2 µM | 4.8 µM | 4.8 µM | 3.6 µM | 5.2 µM | –
